For 10 compounds, MIC and Protection results are on record in ChEMBL document CHEMBL1131231, “New azole antifungals. 2. Synthesis and antifungal activity of heterocyclecarboxamide derivatives of 3-amino-2-aryl-1-azolyl-2-butanol” (1998).

A short description of test [1]: The compound was tested in vitro for antifungal activity against 6 filamentous fungi. It counts as functional. A digest of the protocol: (§1)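 Agar dilution on Kimmig's agar with 0.5% glycerol; ATCC or clinical isolates, inocula at 10⁵ cfu/mL. Drugs from 800 μg/mL stock in 50% ethanol, 2-fold serial dilutions 80 to 0.03 μg/mL in plates. Incubated 25 °C, 48 h for yeasts, 120 h for filamentous fungi. Value is geometric mean of MICs (μg/mL); >80 taken as 160, ≤0.03 as 0.03.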

Test [2] can be described thus: In vivo antifungal activity against murine candidosis model after peroral administration with 1 mg/kg for 5 days.(percent protection for 100% mortality with untreated group). Format: functional, Mus musculus. To be noted: route oral. A digest of the protocol: (§2)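 Second murine systemic Candida albicans model. Mice, n = 10 per group, dosed orally once daily for 5 days after infection. Animals observed for 65 days, with survival rate as read-out and vehicle controls included. Reported as % protection on the day of 100% mortality in the untreated group or in the fluconazole-treated group.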

Test [3] relates to Mus musculus. Put plainly: In vivo antifungal activity against murine candidosis model after peroral administration with 1 mg/kg for 5 days.(percent protection for 100% mortality with fluconazole-treated group.). Format: functional. To be noted: route oral. Put shortly: as §2
A short description of test [4]: The compound was tested in vitro for antifungal activity against 10 yeasts. Format: functional. Put shortly:
as §1

Test [5] deals with Candida albicans. Put plainly: In vivo antifungal activity against murine candidosis model after peroral administration with 0.5 mg/kg at various time intervals. (percent protection for 100% mortality with untreated group). The note with it: route oral. It counts as functional. A digest of the protocol: (§3)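 Male mice, groups of 10, infected iv with 0.2 mL Candida albicans at (2–8) × 10⁷ cfu/mL. Oral suspension in 1% Tween + 0.2% carboxymethylcellulose in water, given 1, 4 and 24 h post-infection; vehicle controls and a fluconazole group at the same dose. Survival scored on days 1, 2, 3, 5, 7, 9, reported as % surviving on the day untreated, or fluconazole-treated, mortality reached 100%.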

Test [6] deals with Candida albicans. Put plainly: In vivo antifungal activity against murine candidosis model after peroral administration with 0.5 mg/kg at various time intervals. (percent protection for 100% mortality with fluconazole-treated group.). It counts as functional. To be noted: route oral. A digest of the protocol:
as §3

The test system of test [7] is Candida albicans. Put plainly: In vivo antifungal activity against murine candidosis model after peroral administration with 1 mg/kg at various time intervals. (percent protection for 100% mortality with fluconazole-treated group.). It counts as functional. To be noted: route oral. A digest of the protocol: as §3
Test [8] has as its system Candida albicans. Put plainly: In vivo antifungal activity against murine candidosis model after peroral administration with 1 mg/kg at various time intervals. (percent protection for 100% mortality with untreated group). Format: functional. To be noted: route oral. A digest of the protocol:
as §3

Test [9] has as its system Mus musculus. Description: In vivo antifungal activity against murine candidosis model after peroral administration with 2.5 mg/kg at various time intervals. (percent protection for 100% mortality with fluconazole-treated group.). Format: functional. The note with it: route oral. Put shortly: as §3
The test system of test [10] is Mus musculus. Description: In vivo antifungal activity against murine candidosis model after peroral administration with 2.5 mg/kg at various time intervals. (percent protection for 100% mortality with untreated group). Format: functional. To be noted: route oral. A digest of the protocol: as §3
For test [11], the system named is Mus musculus. Put plainly: In vivo antifungal activity against murine candidosis model after peroral administration with 0.5 mg/kg for 5 days.(percent protection for 100% mortality with untreated group). The note with it: route oral. Format: functional. Put shortly:
as §2

The test system of test [12] is Mus musculus. Description: In vivo antifungal activity against murine candidosis model after peroral administration with 0.5 mg/kg for 5 days.(percent protection for 100% mortality with fluconazole-treated group.). It counts as functional. To be noted: route oral. Put shortly: as §2

Converted amounts (≈) assume the structure as drawn.

Consider `C[C@H]([C@](O)(Cn1cncn1)c1ccc(F)cc1F)S(C)(=O)=O` [GENACONAZOLE], for which the MIC – broadly, the least concentration at which growth counts as inhibited – in [1] amounted to 25 µg/mL (≈ 75.5 µM); in [4], 8.7 µg/mL (≈ 26.3 µM). Further, the Protection in test [2] was 100%; in test [3], 20%; in [5] it was 100%; in test [6] it was 100%.
Regarding `C[C@@H](c1nc(-c2ccc(C#N)cc2)cs1)[C@](O)(Cn1cncn1)c1ccc(F)cc1F` [RAVUCONAZOLE], the results for the MIC in test [1] and in test [4] were 0.8 µg/mL (≈ 1.83 µM) and 0.3 µg/mL (≈ 0.686 µM), respectively. For the same compound, the Protection in test [2] stood at 20%; in test [3], 0%; in [5] it was 50%; in test [6], 0%.
In the case of `C[C@@H](c1ncncc1F)[C@](O)(Cn1cncn1)c1ccc(F)cc1F` [VORICONAZOLE], the minimum inhibitory concentration (MIC) worked out at 0.5 µg/mL (≈ 1.43 µM) in [1] and 0.6 µg/mL (≈ 1.72 µM) in [4]. The Protection amounted to 20% in [2], 0% in [3], 0% in test [5] and 0% in test [6].
For `C[C@@H](n1cnc2cc(-c3ccc(Cl)cc3)sc2c1=O)[C@](O)(Cn1cncn1)c1ccc(F)cc1F`, the MIC in [1] amounted to 2.2 µg/mL (≈ 4.28 µM); in test [4], 0.2 µg/mL (≈ 0.389 µM). Besides, the Protection in test [2], in [3], in test [7] and in test [8] was 100% each time.
`OC(Cn1cncn1)(Cn1cncn1)c1ccc(F)cc1F` [FLUCONAZOLE]: the figures for the MIC in test [1] and in test [4] were over 80 µg/mL and 30 µg/mL (≈ 98 µM), respectively. Also, the Protection in test [2] and in test [5] was 100% in each case.
On to `Cc1cc2nnc(C(=O)N[C@H](C)[C@](O)(Cn3cncn3)c3ccc(F)cc3F)c(C)n2n1`, for which the Protection in test [9] and in test [10] was 0% throughout. For the same compound, the results for the MIC in test [1] and in [4] were over 80 µg/mL and 10 µg/mL (≈ 22.6 µM), respectively.
For `C[C@@H](n1cnc2cc(-c3ccc(C#N)cc3)sc2c1=O)[C@](O)(Cn1cncn1)c1ccc(F)cc1F`, the Protection in [11] is on record as 100%; in [12], 40%; in test [7], 100%; in test [8], 100%. Moreover, the results for the MIC in [1] and in test [4] were 13 µg/mL (≈ 25.8 µM) and 0.3 µg/mL (≈ 0.595 µM), respectively.
Regarding `C[C@@H](NC(=O)c1ccc(-c2cccnc2)s1)[C@](O)(Cn1cncn1)c1ccc(F)cc1F`, the Protection was determined as 0% in test [9] and 60% in test [10]. For the same compound, the MIC was over 80 µg/mL in test [1] and 1.6 µg/mL (≈ 3.51 µM) in [4].
Turning to `Cc1nn(C)c2ncc(C(=O)N[C@H](C)[C@](O)(Cn3cncn3)c3ccc(F)cc3F)c(Cl)c12`, the Protection in test [9] and in [10] was 0% each time. Further, the MIC in [1] was over 80 µg/mL; in test [4], 19 µg/mL (≈ 39.9 µM).
For the compound `CS(=O)(=O)O.Cc1nc(-c2ccc(C#N)cc2)sc1C(=O)N[C@H](C)[C@](O)(Cn1cncn1)c1ccc(F)cc1F`, the MIC was determined as 4 µg/mL in [1] and 1.2 µg/mL in test [4]. The Protection is 100% in test [2], 10% in test [3], 100% in [5] and 100% in [6].
